# ChEMBL document CHEMBL1926575, “Synthesis, biological evaluation and molecular modeling of 1,2,3-triazole analogs of combretastatin A-1” (Bioorg Med Chem, 2012)
# Experiments:
# MCF7 = assay: Cytotoxicity against human MCF7 cells by alamar blue assay; type: functional, cell-based
# NCI-H460 = assay: Cytotoxicity against human NCI-H460 cells by alamar blue assay; type: functional, cell-based
# HT-29 = assay: Cytotoxicity against human HT-29 cells by alamar blue assay; type: functional, cell-based
# CCRF-CEM = assay: Cytotoxicity against human CEM cells by alamar blue assay; type: functional, cell-based
# [1] = Cytotoxicity against human fibroblast cells by alamar blue assay; type: cell-based
# [2] = Inhibition of angiogenesis in endothelial cells assessed as inhibition of tube formation after 18 hrs by inverted microscopic analysis; type: functional, cell-based; conditions: Endothelial cell
# Tubulin = Tubulin (Sus scrofa, UniProt P02554+P02550); assay: Inhibition of porcine brain tubulin polymerization after 60 mins
# Procedure, shortened: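 Porcine brain tubulin (50 ul of 11 mg/ml stock) in Mes buffer (0.1 M Mes, 1 mM EGTA, 0.5 mM MgCl2, pH 6.6) with GTP (20 ul of 5 mM stock), plate prechilled 4 °C, drug added in DMSO; A350 recorded at ambient temperature for 60 min against drug blanks. IC50 read graphically as percent of control assembly.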
# [3] = Ratio of CA-1 IC50 to compound IC50 for inhibition of angiogenesis in endothelial cells; type: functional, Endothelial cell
IC50 [2] [µM],IC50 (Tubulin) [µM],Structure (SMILES),IC50 (MCF7) [µM],IC50 (NCI-H460) [µM],IC50 (HT-29) [µM],IC50 (CCRF-CEM) [µM],IC50 [1] [µM],Ratio IC50 [3]
0.3,5.2,COc1ccc(-c2cnnn2-c2cc(OC)c(OC)c(OC)c2)c(N)c1N,38.8,17.3,17.2,> 100,> 100,10
,10.1,COc1ccc(-c2cnnn2-c2cc(OC)c(OC)c(OC)c2)c(O)c1O,,,,,,
3.2,3.5,COc1ccc(/C=C\c2cc(OC)c(OC)c(OC)c2)c(O)c1O [COMBRETASTATIN A-1],75.9,1.8,0.9,> 100,> 100,
> 10,> 20,COc1cc(-n2nncc2-c2ccc3c(c2O)OC(C)(C)O3)cc(OC)c1OC,46.3,16.8,> 100,> 100,> 100,
3.4,17.1,COc1cc(-n2nncc2-c2ccc3c(c2O)OCO3)cc(OC)c1OC,> 100,7.4,8.8,> 100,> 100,
> 10,> 20,COc1ccc(-n2nncc2-c2cc(OC)c(OC)c(OC)c2)c(O)c1O,> 100,26.6,64.3,> 100,> 100,
0.3,15.6,COc1ccc(-c2cnnn2-c2cc(OC)c(OC)c(OC)c2)c(F)c1F,26.7,4.9,1.9,> 100,> 100,10
> 10,,COc1cc(-n2cc(-c3ccc(OC)c([N+](=O)[O-])c3[N+](=O)[O-])nn2)cc(OC)c1OC,> 100,18.2,> 100,> 100,> 100,
> 10,,COc1ccc(-c2cn(-c3cc(OC)c(OC)c(OC)c3)nn2)c(N)c1N,> 100,29.8,> 100,> 100,> 100,
4.4,> 20,COc1cc(-n2nncc2-c2ccc(OC)c([N+](=O)[O-])c2[N+](=O)[O-])cc(OC)c1OC,6.1,0.7,12,26,31.5,

Structure (SMILES),IC50 [2] [µM],IC50 (Tubulin) [µM],IC50 (MCF7) [µM],IC50 (NCI-H460) [µM],IC50 (HT-29) [µM],IC50 (CCRF-CEM) [µM],IC50 [1] [µM],Ratio IC50 [3]
COc1ccc(/C=C\c2cc(OC)c(OC)c(OC)c2)cc1O [COMBRETASTATIN A4],0.01,,48.9,4.4,0.4,> 100,> 100,
